Reference: ChEMBL document CHEMBL1133614, “Novel radiotracers for imaging the serotonin transporter by positron emission tomography: synthesis, radiosynthesis, and in vitro and ex vivo evaluation of (11)C-labeled 2-(phenylthio)araalkylamines” (J Med Chem, 2000)

Key:
[1] = Half-life of washout rate of radioactivity from the cerebellum.; format: ADME, tissue-based
Outline: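 Rats received the 11C tracer by tail vein (3-30 MBq, 350-450 ng, buffered saline), 3 per time point. Cerebellar radioactivity (%ID/g) was followed over time after injection, and the half-life of its washout was derived from that time course.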

[2] = Log P at pH 7.4; format: physicochemical; conditions: buffer, read-out: logD
Outline: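 Partition of the radiolabelled compound between 1-octanol and 0.02 M phosphate buffer at pH 7.4.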

Rattus norvegicus [3] = organism: Rattus norvegicus; test: Biodistribution of radioactivity in rat thalamus upon Tail-Vein injection of [11C]-labeled compound after 15 min; format: ADME, organism-based; conditions: in vivo, iv, 0.25 h
Rattus norvegicus [4] = organism: Rattus norvegicus; test: Biodistribution of radioactivity in rat thalamus upon Tail-Vein injection of [11C]-labeled compound after 30 min; format: ADME, organism-based; conditions: in vivo, iv, 0.5 h
Rattus norvegicus [5] = organism: Rattus norvegicus; test: Biodistribution of radioactivity in rat blood upon Tail-Vein injection of [11C]-labeled compound after 15 min; format: ADME, organism-based; conditions: in vivo, iv, 0.25 h
Rattus norvegicus [6] = organism: Rattus norvegicus; test: Biodistribution of radioactivity in rat blood upon Tail-Vein injection of [11C]-labeled compound after 30 min upon; format: ADME, organism-based; conditions: in vivo, iv, 0.5 h
Rattus norvegicus [7] = organism: Rattus norvegicus; test: Biodistribution of radioactivity in rat blood upon Tail-Vein injection of [11C]-labeled compound after 5 min; format: ADME, organism-based; conditions: in vivo, iv
Rattus norvegicus [8] = organism: Rattus norvegicus; test: Biodistribution of radioactivity in rat blood upon Tail-Vein injection of [11C]-labeled compound after 60 min; format: ADME, organism-based; conditions: in vivo, iv, 1 h
Rattus norvegicus [9] = organism: Rattus norvegicus; test: Biodistribution of radioactivity in rat cerebellum upon Tail-Vein injection of [11C]-labeled compound after 15 min; format: ADME, organism-based; conditions: in vivo, iv, 0.25 h
Rattus norvegicus [10] = organism: Rattus norvegicus; test: Biodistribution of radioactivity in rat cerebellum upon Tail-Vein injection of [11C]-labeled compound after 30 min; format: ADME, organism-based; conditions: in vivo, iv, 0.5 h
Rattus norvegicus [11] = organism: Rattus norvegicus; test: Biodistribution of radioactivity in rat cerebellum upon Tail-Vein injection of [11C]-labeled compound after 5 min; format: ADME, organism-based; conditions: in vivo, iv
Rattus norvegicus [12] = organism: Rattus norvegicus; test: Biodistribution of radioactivity in rat cerebellum upon Tail-Vein injection of [11C]-labeled compound after 60 min; format: ADME, organism-based; conditions: in vivo, iv, 1 h
Rattus norvegicus [13] = organism: Rattus norvegicus; test: Biodistribution of radioactivity in rat cortex upon Tail-Vein injection of [11C]-labeled compound after 15 min; format: ADME, organism-based; conditions: in vivo, iv, 0.25 h
Rattus norvegicus [14] = organism: Rattus norvegicus; test: Biodistribution of radioactivity in rat cortex upon Tail-Vein injection of [11C]-labeled compound after 30 min; format: ADME, organism-based; conditions: in vivo, iv, 0.5 h
Rattus norvegicus [15] = organism: Rattus norvegicus; test: Biodistribution of radioactivity in rat thalamus upon Tail-Vein injection of [11C]-labeled compound after 5 min; format: ADME, organism-based; conditions: in vivo, iv
Rattus norvegicus [16] = organism: Rattus norvegicus; test: Biodistribution of radioactivity in rat cortex upon Tail-Vein injection of [11C]-labeled compound after 5 min; format: ADME, organism-based; conditions: in vivo, iv
Rattus norvegicus [17] = organism: Rattus norvegicus; test: Biodistribution of radioactivity in rat cortex upon Tail-Vein injection of [11C]-labeled compound after 60 min; format: ADME, organism-based; conditions: in vivo, iv, 1 h
Rattus norvegicus [18] = organism: Rattus norvegicus; test: Biodistribution of radioactivity in rat hippocampus upon Tail-Vein injection of [11C]-labeled compound after 15 min; format: ADME, organism-based; conditions: in vivo, iv, 0.25 h
Rattus norvegicus [19] = organism: Rattus norvegicus; test: Biodistribution of radioactivity in rat hippocampus upon Tail-Vein injection of [11C]-labeled compound after 30 min; format: ADME, organism-based; conditions: in vivo, iv, 0.5 h
Rattus norvegicus [20] = organism: Rattus norvegicus; test: Biodistribution of radioactivity in rat hippocampus upon Tail-Vein injection of [11C]-labeled compound after 5 min; format: ADME, organism-based; conditions: in vivo, iv
Rattus norvegicus [21] = organism: Rattus norvegicus; test: Biodistribution of radioactivity in rat hippocampus upon Tail-Vein injection of [11C]-labeled compound after 60 min; format: ADME, organism-based; conditions: in vivo, iv, 1 h
Rattus norvegicus [22] = organism: Rattus norvegicus; test: Biodistribution of radioactivity in rat hypothalamus upon Tail-Vein injection of [11C]-labeled compound after 15 min; format: ADME, organism-based; conditions: in vivo, iv, 0.25 h
Rattus norvegicus [23] = organism: Rattus norvegicus; test: Biodistribution of radioactivity in rat hypothalamus upon Tail-Vein injection of [11C]-labeled compound after 30 min; format: ADME, organism-based; conditions: in vivo, iv, 0.5 h
Rattus norvegicus [24] = organism: Rattus norvegicus; test: Biodistribution of radioactivity in rat hypothalamus upon Tail-Vein injection of [11C]-labeled compound after 5 min; format: ADME, organism-based; conditions: in vivo, iv
Rattus norvegicus [25] = organism: Rattus norvegicus; test: Biodistribution of radioactivity in rat hypothalamus upon Tail-Vein injection of [11C]-labeled compound after 60 min; format: ADME, organism-based; conditions: in vivo, iv, 1 h
Rattus norvegicus [26] = organism: Rattus norvegicus; test: Biodistribution of radioactivity in rat striatum upon Tail-Vein injection of [11C]-labeled compound after 15 min; format: ADME, organism-based; conditions: in vivo, iv, 0.25 h
Rattus norvegicus [27] = organism: Rattus norvegicus; test: Biodistribution of radioactivity in rat striatum upon Tail-Vein injection of [11C]-labeled compound after 30 min; format: ADME, organism-based; conditions: in vivo, iv, 0.5 h
Rattus norvegicus [28] = organism: Rattus norvegicus; test: Biodistribution of radioactivity in rat striatum upon Tail-Vein injection of [11C]-labeled compound after 5 min; format: ADME, organism-based; conditions: in vivo, iv
Rattus norvegicus [29] = organism: Rattus norvegicus; test: Biodistribution of radioactivity in rat striatum upon Tail-Vein injection of [11C]-labeled compound after 60 min; format: ADME, organism-based; conditions: in vivo, iv, 1 h
[30] = molecular target: Sodium-dependent noradrenaline transporter (Homo sapiens, UniProt P23975); test: In vitro binding affinity on cloned Norepinephrine transporter
Outline: (§1)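 Competition binding in triplicate on membranes from cloned human transporters. Buffer 50 mM Tris-Cl pH 7.4 with 150 mM NaCl/5 mM KCl (SERT, NET) or 100 mM NaCl (DAT). Incubated 40 min at 37 °C, then filtered on PEI-soaked GF/B filters. Nonspecific binding set with duloxetine 1 µM (SERT), desipramine 10 µM (NET) or nomifensine 10 µM (DAT). IC50 from nonlinear fit; Ki by Cheng-Prusoff.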

[31] = molecular target: Sodium-dependent serotonin transporter (Homo sapiens, UniProt P31645); test: In vitro binding affinity on cloned Serotonin transporter
Outline: as §1, with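 “transporters. Radioligands: SERT [3H]paroxetine 0.2 nM with 10.3 µg protein, NET [3H]nisoxetine 1.0 nM with 16.9 µg, DAT [3H]WIN 35,428 1.0 nM with 6.2 µg.” for “transporters.”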

Rattus norvegicus [32] = organism: Rattus norvegicus; test: Biodistribution of radioactivity in rat thalamus upon Tail-Vein injection of [11C]-labeled compound after 60 min; format: ADME, organism-based; conditions: in vivo, iv, 1 h
[33] = molecular target: Sodium-dependent dopamine transporter (Homo sapiens, UniProt Q01959); test: In vitro binding affinity on cloned Dopamine transporter
Outline: as §1, with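 “transporters. Radioligands: SERT [3H]paroxetine 0.2 nM with 10.3 µg protein, NET [3H]nisoxetine 1.0 nM with 16.9 µg, DAT [3H]WIN 35,428 1.0 nM with 6.2 µg.” for “transporters.”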

Sodium-dependent dopamine transporter, sequence (Q01959 whole entry): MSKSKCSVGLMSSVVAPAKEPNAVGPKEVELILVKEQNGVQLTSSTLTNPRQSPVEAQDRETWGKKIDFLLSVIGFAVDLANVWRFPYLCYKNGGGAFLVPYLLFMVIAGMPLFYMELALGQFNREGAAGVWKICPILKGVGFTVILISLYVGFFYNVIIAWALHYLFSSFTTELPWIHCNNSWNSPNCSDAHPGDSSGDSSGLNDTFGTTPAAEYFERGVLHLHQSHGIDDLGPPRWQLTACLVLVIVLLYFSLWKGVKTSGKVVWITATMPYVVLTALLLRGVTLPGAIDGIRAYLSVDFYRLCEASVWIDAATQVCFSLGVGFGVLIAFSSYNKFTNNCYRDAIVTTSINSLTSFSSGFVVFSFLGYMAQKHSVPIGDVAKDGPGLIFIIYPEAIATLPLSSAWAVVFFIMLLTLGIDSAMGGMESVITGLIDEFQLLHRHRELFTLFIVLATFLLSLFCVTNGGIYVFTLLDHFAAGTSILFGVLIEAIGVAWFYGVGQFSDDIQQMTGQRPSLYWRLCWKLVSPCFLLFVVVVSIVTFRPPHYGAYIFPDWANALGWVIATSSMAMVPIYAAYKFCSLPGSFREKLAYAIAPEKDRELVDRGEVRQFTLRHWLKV
Sodium-dependent serotonin transporter, sequence (P31645 whole entry): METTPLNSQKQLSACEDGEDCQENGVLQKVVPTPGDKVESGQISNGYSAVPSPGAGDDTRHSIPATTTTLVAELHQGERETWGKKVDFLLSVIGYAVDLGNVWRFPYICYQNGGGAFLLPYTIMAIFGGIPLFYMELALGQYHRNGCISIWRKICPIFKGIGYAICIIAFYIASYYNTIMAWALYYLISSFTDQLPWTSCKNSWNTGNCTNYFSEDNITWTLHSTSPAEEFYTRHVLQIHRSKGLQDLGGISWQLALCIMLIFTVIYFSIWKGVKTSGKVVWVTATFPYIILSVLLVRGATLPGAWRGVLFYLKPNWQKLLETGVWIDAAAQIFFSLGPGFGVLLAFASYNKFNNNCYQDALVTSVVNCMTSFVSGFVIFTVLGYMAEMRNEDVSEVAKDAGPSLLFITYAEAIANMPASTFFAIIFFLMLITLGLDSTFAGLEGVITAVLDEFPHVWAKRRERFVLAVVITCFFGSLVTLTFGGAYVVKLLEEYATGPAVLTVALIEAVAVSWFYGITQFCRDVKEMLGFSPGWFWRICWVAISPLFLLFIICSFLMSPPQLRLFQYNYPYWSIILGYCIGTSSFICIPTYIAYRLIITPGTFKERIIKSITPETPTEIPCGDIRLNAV
Sodium-dependent noradrenaline transporter, sequence (P23975 whole entry): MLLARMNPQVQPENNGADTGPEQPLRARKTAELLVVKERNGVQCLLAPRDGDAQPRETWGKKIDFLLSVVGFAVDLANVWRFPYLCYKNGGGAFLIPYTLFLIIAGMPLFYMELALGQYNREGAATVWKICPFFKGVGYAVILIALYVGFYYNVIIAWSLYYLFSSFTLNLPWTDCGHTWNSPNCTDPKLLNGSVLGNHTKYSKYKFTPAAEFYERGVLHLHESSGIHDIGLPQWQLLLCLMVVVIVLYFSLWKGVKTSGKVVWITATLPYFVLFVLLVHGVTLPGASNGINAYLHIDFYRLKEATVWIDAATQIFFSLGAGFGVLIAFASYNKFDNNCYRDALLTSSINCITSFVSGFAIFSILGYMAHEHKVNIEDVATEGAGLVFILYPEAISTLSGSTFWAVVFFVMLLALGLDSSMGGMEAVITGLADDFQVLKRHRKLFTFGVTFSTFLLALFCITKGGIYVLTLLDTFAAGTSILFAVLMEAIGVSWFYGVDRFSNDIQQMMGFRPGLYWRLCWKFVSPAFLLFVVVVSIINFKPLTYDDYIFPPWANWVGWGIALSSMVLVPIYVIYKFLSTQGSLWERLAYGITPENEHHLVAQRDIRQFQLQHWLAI

| SMILES | T1/2 [1] [min] | logD [2] | ID/g (Rattus norvegicus [3]) [%] | ID/g (Rattus norvegicus [4]) [%] | ID/g (Rattus norvegicus [5]) [%] | ID/g (Rattus norvegicus [6]) [%] | ID/g (Rattus norvegicus [7]) [%] | ID/g (Rattus norvegicus [8]) [%] | ID/g (Rattus norvegicus [9]) [%] | ID/g (Rattus norvegicus [10]) [%] | ID/g (Rattus norvegicus [11]) [%] | ID/g (Rattus norvegicus [12]) [%] | ID/g (Rattus norvegicus [13]) [%] | ID/g (Rattus norvegicus [14]) [%] | ID/g (Rattus norvegicus [15]) [%] | ID/g (Rattus norvegicus [16]) [%] | ID/g (Rattus norvegicus [17]) [%] | ID/g (Rattus norvegicus [18]) [%] | ID/g (Rattus norvegicus [19]) [%] | ID/g (Rattus norvegicus [20]) [%] | further results |
| --- | --- | --- | --- | --- | --- | --- | --- | --- | --- | --- | --- | --- | --- | --- | --- | --- | --- | --- | --- | --- | --- |
| CN(C)Cc1ccccc1Sc1ccc(Cl)cc1N | 25.4 | 3.55 | 1.54 | 1.65 | 0.28 | 0.14 | 0.39 | 0.08 | 0.75 | 0.47 | 1.03 | 0.23 | 1.33 | 1.14 | 1.43 | 1.39 | 0.73 | 1.12 | 1.04 | 1.06 | ID/g (Rattus norvegicus [21]): 0.74%; ID/g (Rattus norvegicus [22]): 1.48%; ID/g (Rattus norvegicus [23]): 1.47%; ID/g (Rattus norvegicus [24]): 1.36%; ID/g (Rattus norvegicus [25]): 1.19%; ID/g (Rattus norvegicus [26]): 1.34%; ID/g (Rattus norvegicus [27]): 1.17%; ID/g (Rattus norvegicus [28]): 1.36%; ID/g (Rattus norvegicus [29]): 0.79%; Ki [30]: 230 nM; Ki [31]: 0.27 nM; ID/g (Rattus norvegicus [32]): 1.24%; Ki [33]: 115 nM |
| CN(C)Cc1ccccc1Sc1ccc(C(F)(F)F)cc1N | 32.3 | 3.77 | 1.06 | 1.07 | 0.21 | 0.21 | 0.35 | 0.12 | 0.7 | 0.47 | 0.92 | 0.28 | 1.06 | 0.98 | 1.07 | 1.09 | 0.69 | 0.91 | 0.88 | 0.92 | ID/g (Rattus norvegicus [21]): 0.75%; ID/g (Rattus norvegicus [22]): 1.17%; ID/g (Rattus norvegicus [23]): 1.23%; ID/g (Rattus norvegicus [24]): 1.02%; ID/g (Rattus norvegicus [25]): 0.99%; ID/g (Rattus norvegicus [26]): 1.02%; ID/g (Rattus norvegicus [27]): 0.99%; ID/g (Rattus norvegicus [28]): 1.05%; ID/g (Rattus norvegicus [29]): 0.72%; Ki [30]: 1200 nM; Ki [31]: 0.33 nM; ID/g (Rattus norvegicus [32]): 0.89%; Ki [33]: 2040 nM |
